Experimental data: ChEMBL document CHEMBL4038330, “Discovery of Potent Orally Active Protease-Activated Receptor 1 (PAR1) Antagonists Based on Andrographolide” (J Med Chem, 2017)

Assays:
Plasma [1] = assay: Stability in Wistar rat assessed as parent compound level in plasma at 10 mg/kg, po administered as single dose measured at 3 hrs post dose by LC-HRMS analysis; format: ADME, organism-based; settings: in vivo
Procedure, shortened: (§1)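 Rats dosed orally at 10 mg/kg or 5 mg/kg. Plasma taken at 3.0 h after dosing. Parent and metabolites detected by extracted ion chromatograms.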

Plasma [2] = assay: Drug metabolism in Wistar rat plasma assessed as [M1-2H+O] metabolite formation at 10 mg/kg, po administered as single dose measured at 3 hrs post dose by LC-HRMS analysis; format: ADME, organism-based; settings: in vivo; procedure, shortened: as §1
Plasma [3] = assay: Drug metabolism in Wistar rat plasma assessed as (1S,2S,4aS,5S,6R,8aR)-1-((E)-2-(5-(3-Fluorophenyl)pyridin-2-yl)vinyl)-6-hydroxy-5,8a-dimethyloctahydro-1H-spiro[naphthalene-2,2'-oxirane]-5-carboxylic acid metabolite formation at 10 mg/kg, po administered as single dose measured at 3 hrs post dose by LC-HRMS analysis; format: ADME, organism-based; settings: in vivo; procedure, shortened: as §1
[4] = AUC (0 to infinity) in Wistar rat plasma at 10 mg/kg, po administered as single dose administered as single dose at 3 hrs post dose by LC-MS/MS analysis; format: ADME, organism-based; set-up: dose 10 mg/kg, route oral, time infinity
Plasma [5] = assay: Drug metabolism in Wistar rat plasma assessed as [M1+O] metabolite formation at 10 mg/kg, po administered as single dose measured at 3 hrs post dose by LC-HRMS analysis; format: ADME, organism-based; settings: in vivo; procedure, shortened: as §1
Plasma [6] = assay: Drug metabolism in Wistar rat plasma assessed as [M1-CH2-2H] metabolite formation at 10 mg/kg, po administered as single dose measured at 3 hrs post dose by LC-HRMS analysis; format: ADME, organism-based; settings: in vivo; procedure, shortened: as §1
Plasma [7] = assay: Drug metabolism in Wistar rat plasma assessed as [M1-2H] metabolite formation at 10 mg/kg, po administered as single dose measured at 3 hrs post dose by LC-HRMS analysis; format: ADME, organism-based; settings: in vivo; procedure, shortened: as §1
[8] = molecular target: T1, Proteinase-activated receptor 1 (Homo sapiens, UniProt P25116); assay: Antagonist activity at human PAR1 expressed in HEK293 cells co-expressing Galpha15 assessed as inhibition of haTRAP-induced calcium mobilization preincubated for 15 mins followed by haTRAP addition by calcium-4 dye based FLIPR assay; format: functional, cell-based
T1 sequence (P25116 whole entry): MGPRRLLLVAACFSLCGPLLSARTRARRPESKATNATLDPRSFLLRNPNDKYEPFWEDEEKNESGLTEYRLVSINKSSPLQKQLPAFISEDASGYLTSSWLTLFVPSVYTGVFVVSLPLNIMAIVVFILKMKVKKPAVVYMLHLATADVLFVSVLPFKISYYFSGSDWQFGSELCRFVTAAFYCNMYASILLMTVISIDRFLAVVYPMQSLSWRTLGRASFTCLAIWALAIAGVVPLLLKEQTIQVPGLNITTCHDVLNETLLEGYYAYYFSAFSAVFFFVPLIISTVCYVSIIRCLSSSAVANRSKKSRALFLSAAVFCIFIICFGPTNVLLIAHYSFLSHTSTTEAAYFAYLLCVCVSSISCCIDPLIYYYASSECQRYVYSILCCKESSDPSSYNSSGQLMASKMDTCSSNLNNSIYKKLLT

Rattus norvegicus = assay: AUC (0 to infinity) in Wistar rat assessed as (1S,2S,4aS,5S,6R,8aR)-1-((E)-2-(5-(3-Fluorophenyl)pyridin-2-yl)vinyl)-6-hydroxy-5,8a-dimethyloctahydro-1H-spiro[naphthalene-2,2'-oxirane]-5-carboxylic acid level in plasma at 10 mg/kg, po administered as single dose at 3 hrs post dose by LC-MS/MS analysis; format: ADME, organism-based; set-up: dose 10 mg/kg, route oral, time infinity; settings: in vivo

Stability (Plasma [1]): Unstable
Drug metabolism (Plasma [2]): Metabolite_Detected
Drug metabolism (Plasma [3]): Metabolite_Detected
AUC(0-inf) [4]: 269 ng·h/mL
Drug metabolism (Plasma [5]): Metabolite_Detected
Drug metabolism (Plasma [6]): Metabolite_Detected
Drug metabolism (Plasma [7]): Metabolite_Detected
IC50 [8]: 7 µM
AUC (Rattus norvegicus): 8412.7 ng·h/mL
SMILES: COC(=O)[C@]1(C)[C@H](O)CC[C@@]2(C)[C@H](/C=C/c3ccc(-c4cccc(F)c4)cn3)[C@@]3(CC[C@@H]21)CO3
